Source: ChEMBL document CHEMBL1123074, “Aromatase inhibitors. Synthesis and biological activity of androstenedione derivatives” (J Med Chem, 1985)

Key:
Aromatase [1] = target: T1, Aromatase (Homo sapiens, UniProt P11511); test: Percent inhibition of human placental Cytochrome P450 19A1 at 3:1 inhibitor: androstenedione (0.7 uM) ratio
T1 sequence (P11511 whole entry): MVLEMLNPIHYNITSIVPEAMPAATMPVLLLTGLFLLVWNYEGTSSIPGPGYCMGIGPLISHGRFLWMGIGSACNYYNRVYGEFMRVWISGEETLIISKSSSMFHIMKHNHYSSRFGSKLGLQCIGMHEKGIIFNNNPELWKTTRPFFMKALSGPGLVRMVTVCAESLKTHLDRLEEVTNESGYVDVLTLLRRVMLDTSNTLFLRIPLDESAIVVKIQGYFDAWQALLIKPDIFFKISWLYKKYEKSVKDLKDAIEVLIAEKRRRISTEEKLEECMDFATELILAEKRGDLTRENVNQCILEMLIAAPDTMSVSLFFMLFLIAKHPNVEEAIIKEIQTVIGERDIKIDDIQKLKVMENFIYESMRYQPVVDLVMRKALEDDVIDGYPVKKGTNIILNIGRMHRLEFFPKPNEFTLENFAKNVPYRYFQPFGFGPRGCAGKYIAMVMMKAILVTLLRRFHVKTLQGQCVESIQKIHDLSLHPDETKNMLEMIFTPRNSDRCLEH
Outline: (§1)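 Human term placental microsomes (0.3-0.9 mg protein) incubated with test compound at stated inhibitor:substrate ratio, [4-14C]androstenedione, 0.7 μM androstenedione and NADPH-generating system (NADP, glucose 6-phosphate, glucose-6-phosphate dehydrogenase) in 0.1 M phosphate buffer pH 7.4, 30 min, 37 °C under oxygen. Stopped with [6,7-3H2]estradiol/estrone recovery markers and carriers; estrogens extracted, TLC-purified, quantified versus control.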

Aromatase [2] = target: T1, Aromatase; test: Percent inhibition of human placental Cytochrome P450 19A1 at 1:1 inhibitor: androstenedione (0.7 uM) ratio; outline: as §1
Aromatase [3] = target: T1, Aromatase; test: Percent inhibition of human placental Cytochrome P450 19A1 at 6:1 inhibitor: androstenedione (0.7 uM) ratio; outline: as §1

| SMILES | Inhibition (Aromatase [1]) [%] | Inhibition (Aromatase [2]) [%] | Inhibition (Aromatase [3]) [%] |
| --- | --- | --- | --- |
| CC(=O)OC1=C2CCC3C4CCC(=O)C4(C)CCC3C2(C)CCC1=O (stereo unspecified) | 90 | 81 | – |
| CC12CCC3C(C=CC4=C(O)C(=O)CCC43C)C1CCC2=O (stereo unspecified) | 30 | 8 | – |
| CC12CCC3C(CCC4=C(OC(=O)CCC(=O)O)C(=O)CCC43C)C1CCC2=O (stereo unspecified) | 70 | – | – |
| CC12CCC3C(CCC4=C(Cl)C(=O)CCC43C)C1CCC2=O (stereo unspecified) | 9 | – | 43 |
| CC12CCC3C(CC(=O)C4=CC(=O)CCC43C)C1CCC2=O (stereo unspecified) | 78 | – | – |
| C[C@]12C=CC(=O)C=C1C=C[C@@H]1[C@@H]2CC[C@]2(C)C(=O)CC[C@@H]12 | 83 | 69 | – |
| CC12C=CC(=O)C(O)=C1CCC1C2CCC2(C)C(=O)CCC12 (stereo unspecified) | 84 | 66 | – |
| COC1=C2CCC3C4CCC(=O)C4(C)CCC3C2(C)CCC1=O (stereo unspecified) | 7 | – | 28 |
| C[C@]12CCC(=O)C(O)=C1CC[C@@H]1[C@@H]2CC[C@]2(C)C(=O)CC[C@@H]12 [FORMESTANE] | 91 | 89 | – |
